Test results: ChEMBL document CHEMBL1122443, “Synthesis and antitumor evaluation of selected 5,6-disubstituted 1(2)H-indazole-4,7-diones” (1983)
Activity calls are given as the source filed them. No cut-off for these calls is given here.

Assays:
[1] = tested on: Mus musculus; experiment: Antitumor activity in CF1 mice bearing Ehrlich ascites carcinoma measured as percent ascrit packed cell volume at 5 mg/kg; assay type: functional
Method in brief: (§1)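 Male CF1 mice (22–25 g) received 2 × 10⁶ Ehrlich carcinoma cells ip on day 0. Dosing was ip daily on days 1–8, with sacrifice on day 9. Ascites fluid volume per mouse and ascrit (packed cell volume) were measured for each group. Vehicle was 0.05% Tween 80, or 5% absolute EtOH in 0.05% Tween 80, used for both compound and control. 6-Mercaptopurine was the positive control.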

[2] = tested on: Mus musculus; experiment: Antitumor activity in CF1 mice bearing Ehrlich ascites carcinoma measured as percentage inhibition at 8 mg/kg; IA means inactive; assay type: functional, organism-based; parameters: dose 8 mg/kg
Method in brief: (§2)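 Ehrlich ascites model in male CF1 mice (22–25 g): 2 × 10⁶ cells ip on day 0, ip dosing days 1–8, kill on day 9. Percent inhibition = 100 − [(treated volume × treated ascrit)/(control volume × control ascrit)]. Greater than 80% was taken as significant. Vehicle was 0.05% Tween 80, alone or with 5% absolute EtOH. 6-Mercaptopurine was the positive control.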

[3] = tested on: Mus musculus; experiment: Antitumor activity in CF1 mice bearing Ehrlich ascites carcinoma measured as percent ascrit packed cell volume at 8 mg/kg; assay type: functional; method in brief: as §1
[4] = tested on: Mus musculus; experiment: Antitumor activity in CF1 mice bearing Ehrlich ascites carcinoma measured as ascites volume at 5 mg/kg; assay type: functional; method in brief: as §1
[5] = tested on: Mus musculus; experiment: Antitumor activity in CF1 mice bearing Ehrlich ascites carcinoma measured as percent ascrit packed cell volume at 1 mg/kg; assay type: functional
Method in brief: (§3)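 CF1 male mice (22–25 g) were inoculated ip with 2 × 10⁶ Ehrlich cells on day 0 and treated ip on days 1–8 in 0.05% Tween 80 or 5% EtOH/0.05% Tween 80 vehicle. On day 9 the mice were sacrificed, and the ascrit (packed cell volume) of the ascites fluid was determined.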

[6] = tested on: Mus musculus; experiment: Antitumor activity in CF1 mice bearing Ehrlich ascites carcinoma measured as ascites volume at 8 mg/kg; assay type: functional; method in brief: as §1
[7] = tested on: Mus musculus; experiment: Antitumor activity in CF1 mice bearing Ehrlich ascites carcinoma measured as ascites volume at 1 mg/kg; assay type: functional
Method in brief: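 Ehrlich ascites cells (2 × 10⁶) were implanted ip in male CF1 mice (22–25 g) on day 0. Dosing was ip on days 1–8 in 0.05% Tween 80 or 5% EtOH/0.05% Tween 80, with vehicle controls. Mice were killed on day 9, and ascites fluid volume per mouse was measured.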

[8] = tested on: Mus musculus; experiment: Antitumor activity in 6 CF1 mice bearing Ehrlich ascites carcinoma measured as survivors on day 9 at 8 mg/kg; 6/6; assay type: functional
[9] = tested on: Mus musculus; experiment: Antitumor activity in 6 CF1 mice bearing Ehrlich ascites carcinoma measured as survivors on day 9 at 1 mg/kg; 6/6; assay type: functional
[10] = tested on: Mus musculus; experiment: Antitumor activity in CF1 mice bearing Ehrlich ascites carcinoma measured as percentage inhibition at 5 mg/kg; IA means inactive; assay type: functional, organism-based; parameters: dose 5 mg/kg; method in brief: as §2
[11] = tested on: Mus musculus; experiment: Antitumor activity in 6 CF1 mice bearing Ehrlich ascites carcinoma measured as survivors on day 9 at 5 mg/kg; 5/6; assay type: functional
[12] = tested on: Mus musculus; experiment: Antitumor activity in CF1 mice bearing Ehrlich ascites carcinoma measured as percentage inhibition at 1 mg/kg; IA means inactive; assay type: functional, organism-based; parameters: dose 1 mg/kg; method in brief: as §2
[13] = tested on: Mus musculus; experiment: Antitumor activity in CF1 mice bearing Ehrlich ascites carcinoma measured as percentage inhibition at 8 mg/kg; assay type: functional; method in brief: as §2
[14] = tested on: Mus musculus; experiment: Antitumor activity in 6 CF1 mice bearing Ehrlich ascites carcinoma measured as survivors on day 9 at 8 mg/kg; 5/6; assay type: functional
[15] = tested on: Mus musculus; experiment: Antitumor activity in 6 CF1 mice bearing Ehrlich ascites carcinoma measured as survivors on day 9 at 3 mg/kg; 6/6; assay type: functional
[16] = tested on: Mus musculus; experiment: Antitumor activity in CF1 mice bearing Ehrlich ascites carcinoma measured as percentage inhibition at 3 mg/kg; IA means inactive; assay type: functional, organism-based; parameters: dose 3 mg/kg; method in brief: as §2
[17] = tested on: Mus musculus; experiment: (§4) Antitumor activity in CF1 mice bearing Ehrlich ascites carcinoma measured as percent ascrit packed cell volume at 3 mg/kg; assay type: functional; method in brief: as §1
[18] = tested on: Mus musculus; experiment: Antitumor activity in CF1 mice bearing Ehrlich ascites carcinoma measured as ascites volume at 3 mg/kg; assay type: functional; method in brief: as §1
[19] = tested on: Mus musculus; experiment: Antitumor activity in CF1 mice bearing Ehrlich ascites carcinoma measured as percentage inhibition at 5 mg/kg; assay type: functional; method in brief: as §2
[20] = tested on: Mus musculus; experiment: Antitumor activity in 6 CF1 mice bearing Ehrlich ascites carcinoma measured as survivors on day 9 at 5 mg/kg; 6/6; assay type: functional
[21] = tested on: Mus musculus; experiment: Antitumor activity in CF1 mice bearing Ehrlich ascites carcinoma measured as percentage inhibition at 3 mg/kg; assay type: functional; method in brief: as §2
[22] = tested on: Mus musculus; experiment: as §4; assay type: functional; method in brief: as §3; remark: listed apart in the source

Compound | packed cell volume [1] | inhibition [2] | packed cell volume [3] | ascites volume [4] | packed cell volume [5] | ascites volume [6] | ascites volume [7] | Survivors [8] | Survivors [9] | Survivors [11] | inhibition [12] | inhibition in vivo at 8 mg/kg [13] | Survivors [14] | Survivors [15] | packed cell volume [17] | ascites volume [18] | inhibition in vivo at 5 mg/kg [19] | Survivors [20] | inhibition in vivo at 3 mg/kg [21] | further results
NC1=C(Cl)C(=O)c2[nH]ncc2C1=O | 32.3% | inactive | 29.1% | 2.7 ml mouse-1 | 37.6% | 3 ml mouse-1 | 2.1 ml mouse-1 | 6 | 6 | 5 | inactive |  |  |  |  |  |  |  |  | inhibition [10]: inactive
CC(=O)NC1=C(Cl)C(=O)c2[nH]ncc2C1=O | 20.2% |  | 30.8% | 0.33 ml mouse-1 | 40% | 1.8 ml mouse-1 | 3.6 ml mouse-1 |  | 6 |  | inactive | 46.9% | 5 | 6 | 38.1% | 3.6 ml mouse-1 | 83.2% | 6 |  | inhibition [16]: inactive
CC(=O)NC1=C(Cl)C(=O)c2c(cnn2C)C1=O | 29% |  | 37.9% | 0.56 ml mouse-1 |  | 0.62 ml mouse-1 |  |  |  | 5 |  | 61.7% | 5 | 6 |  | 1.7 ml mouse-1 | 90% |  | 67.8% | packed cell volume [22]: 20%
Cn1ncc2c1C(=O)C(Cl)=C(N)C2=O | 35.4% | inactive | 33.9% | 1 ml mouse-1 |  | 1.9 ml mouse-1 |  | 6 |  |  |  |  |  | 6 | 44% | 2 ml mouse-1 | 8.4% | 6 | 25.3% | 
